Test [1] in a line: Selectivity for Trypanosoma cruzi dihydrofolate reductase compared to human dihydrofolate reductase.
A short description of test [2]: In vitro activity against the amastigote stage of the parasite cultured in mouse fibroblasts (L-6 cells). Type of test: functional, cell-based. The method in brief:
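L-6 mouse fibroblasts seeded, infected next day with trypomastigote T. cruzi expressing beta-galactosidase; after two days medium replaced with serial drug dilutions; four-day incubation; chlorophenol red beta-D-galactopyranoside substrate added, absorbance read at 540 nm 2-6 h later to quantify parasite growth; IC50 determined.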

For another test, the target named is T1, Dihydrofolate reductase (Homo sapiens, UniProt P00374).
T1 sequence (P00374 whole entry): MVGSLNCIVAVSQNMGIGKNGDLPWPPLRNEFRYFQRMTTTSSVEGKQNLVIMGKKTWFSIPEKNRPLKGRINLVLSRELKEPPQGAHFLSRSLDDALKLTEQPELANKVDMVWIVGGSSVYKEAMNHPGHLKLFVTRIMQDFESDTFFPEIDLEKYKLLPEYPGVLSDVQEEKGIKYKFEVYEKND
Briefly: Inhibitory activity against dihydrofolate reductase in humans.

A value given as a limit tells only on which side of the number the result lay.

In test [1], `Nc1nc(N)c2nc(CN(CCCCC(=O)O)c3ccc(C(=O)NC(CCC(=O)O)C(=O)O)cc3)cnc2n1` (stereo not given) displayed a Selectivity of 11.1. This compound gave an IC50 in test [2] of over 167 µM. For the same compound, the Ki on Dihydrofolate reductase was determined as 0.00145 µM.
`CCOC(=O)CCCCCN(Cc1cnc2nc(N)nc(N)c2n1)c1ccc(C(=O)NC(CCC(=O)OCC)C(=O)OCC)cc1` (stereo not given): the Selectivity in test [1] turned out to be 8.71. The same compound registered a half-maximal inhibitory concentration (IC50) in test [2] of 53.5 µM. For the same compound, on Dihydrofolate reductase, the affinity corresponds to a Ki of 0.485 µM.
In test [2], `CN(Cc1cnc2nc(N)nc(N)c2n1)c1ccc(C(=O)N[C@@H](CCC(=O)O)C(=O)O)cc1` [METHOTREXATE] showed an IC50 of 9.2 µM.
On to `Nc1nc(N)c2nc(CN(CCCCCC(=O)O)c3ccc(C(=O)NC(CCC(=O)O)C(=O)O)cc3)cnc2n1` (stereo not given), for which the Selectivity in test [1] was 8.9. This compound also yielded an IC50 in test [2] of 11.5 µM. Besides, the affinity on Dihydrofolate reductase corresponds to a Ki of 0.00163 µM.
`CCOC(=O)CCCN(Cc1cnc2nc(N)nc(N)c2n1)c1ccc(C(=O)NC(CCC(=O)OCC)C(=O)OCC)cc1` (stereo not given) displayed an IC50 in test [2] of 61 µM.
On the same count and under the same terms, to `Nc1nc(N)c2nc(CN(CCCC(=O)O)c3ccc(C(=O)NC(CCC(=O)O)C(=O)O)cc3)cnc2n1` (stereo not given) belongs over 171 µM.
`CCOC(=O)CCCCN(Cc1cnc2nc(N)nc(N)c2n1)c1ccc(C(=O)NC(CCC(=O)OCC)C(=O)OCC)cc1` (stereo not given) displayed a Selectivity in test [1] of 9.9. The compound also registered an IC50 in test [2] of 38.8 µM. Besides, the Ki on Dihydrofolate reductase came out at 0.453 µM.
